According to ChEMBL document CHEMBL1811884, “Bioactive neo-clerodane diterpenoids from the whole plants of Ajuga ciliata Bunge” (J Nat Prod, 2011):
Calls of active or inactive are those of the source. No cut-off for these calls is given here.

Legend:
SH-SY5Y [1] = test: Neuroprotective activity against MPP+-induced neuronal cell death in human SH-SY5Y cells assessed as cell viability at 3 uM pretreated for 2 hrs before MPP+ administration measured after 4 hrs by MTT assay; assay type: functional
Procedure, shortened: (§1)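 SH-SY5Y cells grown at 37 °C in DMEM with 10% heat-inactivated FBS and penicillin/streptomycin, detached with 1 mM EGTA in PBS for 15 min, seeded at 1 × 10^4 cells/well and incubated 24 h. Cells were pretreated 2 h with compound at 3, 10 or 30 μM, then exposed to MPP+ medium. MTT was added to 0.5 mg/mL final, incubated 4 h, and formazan read at 550 nm. Guanosine served as positive control. Triplicates, mean ± SEM, ANOVA with Student–Newman–Keuls test.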

SH-SY5Y [2] = test: Neuroprotective activity against MPP+-induced neuronal cell death in human SH-SY5Y cells assessed as cell viability at 30 uM pretreated for 2 hrs before MPP+ administration measured after 4 hrs by MTT assay; assay type: functional; procedure, shortened: as §1
SH-SY5Y [3] = test: Neuroprotective activity against MPP+-induced neuronal cell death in human SH-SY5Y cells assessed as cell viability at 10 uM pretreated for 2 hrs before MPP+ administration measured after 4 hrs by MTT assay; assay type: functional; procedure, shortened: as §1
SH-SY5Y [4] = test: Cytotoxicity in human SH-SY5Y cells at 3 to 30 uM by MTT assay; assay type: cell-based
Procedure, shortened: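 SH-SY5Y human dopaminergic neuroblastoma cells grown at 37 °C, 5% CO2, in DMEM with 10% inactivated FBS and penicillin/streptomycin. Cells detached with 1 mM EGTA in PBS for 15 min, seeded at 1 × 10^4 cells/well, and incubated 24 h. Compounds given at 3, 10 and 30 μM. MTT added to 0.5 mg/mL final for 4 h at 37 °C; formazan read at 550 nm. Run in triplicate.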

Row | SMILES | Activity (SH-SY5Y [1]) | Activity (SH-SY5Y [2]) | Activity (SH-SY5Y [3]) | Activity (SH-SY5Y [4])
1 | C/C=C(\C)C(=O)O[C@@H](C[C@@]1(C)[C@H](C)C[C@H](OC(C)=O)[C@]2(COC(C)=O)[C@@H]1[C@H](OC(=O)[C@@H](C)CC)CC[C@]21CO1)C1=CC(=O)OC1 [AJUGAMARIN H1] | 67.3% | 87.5% | 70.4% | 
2 | C/C=C(\C)C(=O)O[C@@H]1CC[C@]2(CO2)[C@]2(COC(C)=O)[C@@H](OC(C)=O)C[C@@H](C)[C@](C)(C[C@H](O)C3=CC(=O)OC3)[C@@H]12 [AJUGAMARIN A1] | 65.3% | 81.9% | 73.4% | 
3 | C/C=C(\C)C(=O)O[C@@H]1CC[C@](O)(CCl)[C@]2(COC(C)=O)[C@@H](OC(C)=O)C[C@@H](C)[C@](C)(C[C@H](OC(=O)[C@@H](C)CC)C3=CC(=O)OC3)[C@@H]12 | inactive | inactive | inactive | 
4 | CC[C@H](C)C(=O)O[C@@H](C[C@@]1(C)[C@H](C)C[C@H](OC(C)=O)[C@]2(COC(C)=O)[C@@H]1[C@H](OC(=O)[C@@H](C)CC)CC[C@]21CO1)C1=CC(=O)OC1 [AJUGATAKASIN B] | 70.2% | 84.3% | 76.5% | 
5 | CC[C@H](C)C(=O)O[C@@H]1CC[C@](O)(CCl)[C@]2(COC(C)=O)[C@@H](OC(C)=O)C[C@@H](C)[C@](C)(C[C@H](OC(C)=O)C3=CC(=O)OC3)[C@@H]12 | inactive | inactive | inactive | 
6 | C/C=C(\C)C(=O)OC[C@@]12[C@H](CCC[C@]1(O)CO)[C@@](C)(CCC1=CC(=O)OC1)[C@H](C)C[C@@H]2O | inactive | inactive | inactive | 
7 | CC(=O)OC[C@]12[C@@H](OC(C)=O)C[C@@H](C)[C@]3(C)C[C@H](C4=CC(=O)OC4)O[C@H](CC[C@]1(O)CCl)[C@H]32 | inactive | inactive | inactive | 
8 | C/C=C(\C)C(=O)OC[C@@]12[C@@H](OC(C)=O)C[C@@H](C)[C@](C)(CCC3=CC(=O)OC3)[C@H]1CCC[C@]21CO1 | inactive | inactive | inactive | 
9 | C/C=C(\C)C(=O)O[C@@H]1CC[C@]2(CO2)[C@]2(COC(C)=O)[C@@H](OC(C)=O)C[C@@H](C)[C@](C)(C[C@H](OC(C)=O)C3=CC(=O)OC3)[C@@H]12 | inactive | inactive | inactive | 
10 | C/C=C(\C)C(=O)OC[C@@]12[C@@H](OC(C)=O)C[C@@H](C)[C@](C)(CCC3=CC(=O)OC3)[C@H]1CCC[C@]2(O)CCl | inactive | inactive | inactive | 
11 | C/C=C(\C)C(=O)O[C@@H](C[C@@]1(C)[C@H](C)C[C@H](OC(C)=O)[C@]2(COC(C)=O)[C@@H]1[C@H](OC(=O)/C(C)=C/C)CC[C@]2(O)CCl)C1=CC(=O)OC1 | inactive | inactive | inactive | 
12 | C/C=C(\C)C(=O)O[C@@H](C[C@@]1(C)[C@H](C)C[C@H](OC(C)=O)[C@]2(COC(C)=O)[C@@H]1CCC[C@]21CO1)C1=CC(=O)OC1 | inactive | inactive | inactive | 
13 | CC(=O)OC[C@@]12[C@@H](OC(C)=O)C[C@@H](C)[C@](C)(C[C@H](O)C3=CC(=O)OC3)[C@H]1CCC[C@]21CO1 | inactive | inactive | inactive | 
14 | C/C=C(\C)C(=O)O[C@@H]1CC[C@](O)(CCl)[C@]2(COC(C)=O)[C@@H](OC(C)=O)C[C@@H](C)[C@](C)(C[C@H](O)C3=CC(=O)OC3)[C@@H]12 [AJUGAMARIN A1 CHLOROHYDRIN] | 67.1% | 73.8% | 69.2% | 
15 | CC(=O)OC[C@@]12[C@@H](OC(C)=O)C[C@@H](C)[C@](C)(C[C@H](OC(C)=O)C3=CC(=O)OC3)[C@H]1[C@H](OC(C)=O)CC[C@]21CO1 | inactive | inactive | inactive | 
16 | CC[C@H](C)C(=O)O[C@@H](C[C@@]1(C)[C@H](C)C[C@H](OC(C)=O)[C@]2(COC(C)=O)[C@@H]1[C@H](OC(=O)[C@@H](C)CC)CC[C@]2(O)CCl)C1=CC(=O)OC1 | inactive | inactive | inactive | 
17 | Nc1nc2c(ncn2[C@@H]2O[C@H](CO)[C@@H](O)[C@H]2O)c(=O)[nH]1 [GUANOSINE] | 70% | 90.1% | 79.7% | 
18 | CC[C@H](C)C(=O)O[C@@H]1CC[C@]2(CO2)[C@]2(COC(C)=O)[C@@H](OC(C)=O)C[C@@H](C)[C@](C)(C[C@H](O)C3=CC(=O)OC3)[C@@H]12 | inactive | inactive | inactive | 
19 | C/C=C(\C)C(=O)[C@@H]1CC[C@]2(CO2)[C@]2(COC(C)=O)[C@@H](OC(C)=O)C[C@@H](C)[C@](C)(C[C@H](OC(=O)[C@@H](C)CC)C3=CC(=O)OC3)[C@@H]12 | inactive | inactive | inactive | 
20 | CC(=O)OC[C@]12[C@@H](OC(C)=O)C[C@@H](C)[C@]3(C)C[C@H](C4=CC(=O)OC4)O[C@H](CC[C@]1(O)CO)[C@H]32 [AJUGACILIATIN G] | 69.1% | 81.5% | 73.6% | 
21 | CC(=O)OC[C@@]12[C@@H](OC(C)=O)C[C@@H](C)[C@](C)(C[C@H](O)C3=CC(=O)OC3)[C@H]1[C@H](OC(C)=O)CC[C@]21CO1 | inactive | inactive | inactive | 
22 | C/C=C(\C)C(=O)O[C@@H](C[C@@]1(C)[C@H](C)C[C@H](OC(C)=O)[C@]2(COC(C)=O)[C@@H]1[C@H](OC(=O)/C(C)=C/C)CC[C@]21CO1)C1=CC(=O)OC1 [AJUGATAKASIN A] | 66.3% | 78.2% | 71.5% | 
23 | CC[C@H](C)C(=O)O[C@@H](C[C@@]1(C)[C@H](C)C[C@H](OC(C)=O)[C@]2(COC(C)=O)[C@@H]1[C@H](OC(C)=O)CC[C@]2(O)CCl)C1=CC(=O)OC1 [AJUGACILIATIN B] | 67.4% | 88.2% | 80.4% | 
24 | C/C=C(\C)C(=O)OC[C@@]1(O)CCC[C@@H]2[C@@](C)(CCC3=CC(=O)OC3)[C@H](C)C[C@H](O)[C@]21CO | inactive | inactive | inactive | 
25 | CC(=O)OC[C@]12[C@@H](OC(C)=O)C[C@@H](C)[C@]3(C)C[C@H](C4=CC(=O)OC4)O[C@H](CC[C@]14CO4)[C@H]32 [AJUGACILIATIN H] | 65.2% | 78.2% | 74.2% | 
26 | C/C=C(\C)C(=O)OC[C@@]12[C@H](CCC[C@]1(O)COC(C)=O)[C@@](C)(CCC1=CC(=O)OC1)[C@H](C)C[C@@H]2O | inactive | inactive | inactive | 
27 | C/C=C(\C)C(=O)O[C@@H](C[C@@]1(C)[C@H](C)C[C@H](OC(C)=O)[C@]2(COC(C)=O)[C@@H]1[C@H](OC(C)=O)CC[C@]21CO1)C1=CC(=O)OC1 [AJUGANIPPONIN A] | 65.4% | 76.6% | 69.2% | Non-toxic
28 | C/C=C(\C)C(=O)O[C@@H]1CC[C@](O)(CCl)[C@]2(COC(C)=O)[C@@H](OC(C)=O)C[C@@H](C)[C@](C)(C[C@H](OC(C)=O)C3=CC(=O)OC3)[C@@H]12 [AJUGAMARIN A2 CHLOROHYDRIN] | 71% | 83.7% | 79.7% | 
